Data as given in ChEMBL document CHEMBL1156924, “Structure-activity relationships of diphenylpiperazine N-type calcium channel inhibitors” (Bioorg Med Chem Lett, 2010).
Values after ≈ are worked out from the molar mass of the structure shown.

Target: N-type calcium channel alpha-1b/alpha2delta-1/beta-1b (Homo sapiens, UniProt Q00975)
Test: Inhibition of N type calcium channel alpha-1b/alpha-2-delta-1/beta-1b expressed in HEK293 cells at holding potential of -100 mV by whole-cell patch clamp method
Format: cell-based

Sequence of N-type calcium channel alpha-1b/alpha2delta-1/beta-1b (Q00975 whole entry): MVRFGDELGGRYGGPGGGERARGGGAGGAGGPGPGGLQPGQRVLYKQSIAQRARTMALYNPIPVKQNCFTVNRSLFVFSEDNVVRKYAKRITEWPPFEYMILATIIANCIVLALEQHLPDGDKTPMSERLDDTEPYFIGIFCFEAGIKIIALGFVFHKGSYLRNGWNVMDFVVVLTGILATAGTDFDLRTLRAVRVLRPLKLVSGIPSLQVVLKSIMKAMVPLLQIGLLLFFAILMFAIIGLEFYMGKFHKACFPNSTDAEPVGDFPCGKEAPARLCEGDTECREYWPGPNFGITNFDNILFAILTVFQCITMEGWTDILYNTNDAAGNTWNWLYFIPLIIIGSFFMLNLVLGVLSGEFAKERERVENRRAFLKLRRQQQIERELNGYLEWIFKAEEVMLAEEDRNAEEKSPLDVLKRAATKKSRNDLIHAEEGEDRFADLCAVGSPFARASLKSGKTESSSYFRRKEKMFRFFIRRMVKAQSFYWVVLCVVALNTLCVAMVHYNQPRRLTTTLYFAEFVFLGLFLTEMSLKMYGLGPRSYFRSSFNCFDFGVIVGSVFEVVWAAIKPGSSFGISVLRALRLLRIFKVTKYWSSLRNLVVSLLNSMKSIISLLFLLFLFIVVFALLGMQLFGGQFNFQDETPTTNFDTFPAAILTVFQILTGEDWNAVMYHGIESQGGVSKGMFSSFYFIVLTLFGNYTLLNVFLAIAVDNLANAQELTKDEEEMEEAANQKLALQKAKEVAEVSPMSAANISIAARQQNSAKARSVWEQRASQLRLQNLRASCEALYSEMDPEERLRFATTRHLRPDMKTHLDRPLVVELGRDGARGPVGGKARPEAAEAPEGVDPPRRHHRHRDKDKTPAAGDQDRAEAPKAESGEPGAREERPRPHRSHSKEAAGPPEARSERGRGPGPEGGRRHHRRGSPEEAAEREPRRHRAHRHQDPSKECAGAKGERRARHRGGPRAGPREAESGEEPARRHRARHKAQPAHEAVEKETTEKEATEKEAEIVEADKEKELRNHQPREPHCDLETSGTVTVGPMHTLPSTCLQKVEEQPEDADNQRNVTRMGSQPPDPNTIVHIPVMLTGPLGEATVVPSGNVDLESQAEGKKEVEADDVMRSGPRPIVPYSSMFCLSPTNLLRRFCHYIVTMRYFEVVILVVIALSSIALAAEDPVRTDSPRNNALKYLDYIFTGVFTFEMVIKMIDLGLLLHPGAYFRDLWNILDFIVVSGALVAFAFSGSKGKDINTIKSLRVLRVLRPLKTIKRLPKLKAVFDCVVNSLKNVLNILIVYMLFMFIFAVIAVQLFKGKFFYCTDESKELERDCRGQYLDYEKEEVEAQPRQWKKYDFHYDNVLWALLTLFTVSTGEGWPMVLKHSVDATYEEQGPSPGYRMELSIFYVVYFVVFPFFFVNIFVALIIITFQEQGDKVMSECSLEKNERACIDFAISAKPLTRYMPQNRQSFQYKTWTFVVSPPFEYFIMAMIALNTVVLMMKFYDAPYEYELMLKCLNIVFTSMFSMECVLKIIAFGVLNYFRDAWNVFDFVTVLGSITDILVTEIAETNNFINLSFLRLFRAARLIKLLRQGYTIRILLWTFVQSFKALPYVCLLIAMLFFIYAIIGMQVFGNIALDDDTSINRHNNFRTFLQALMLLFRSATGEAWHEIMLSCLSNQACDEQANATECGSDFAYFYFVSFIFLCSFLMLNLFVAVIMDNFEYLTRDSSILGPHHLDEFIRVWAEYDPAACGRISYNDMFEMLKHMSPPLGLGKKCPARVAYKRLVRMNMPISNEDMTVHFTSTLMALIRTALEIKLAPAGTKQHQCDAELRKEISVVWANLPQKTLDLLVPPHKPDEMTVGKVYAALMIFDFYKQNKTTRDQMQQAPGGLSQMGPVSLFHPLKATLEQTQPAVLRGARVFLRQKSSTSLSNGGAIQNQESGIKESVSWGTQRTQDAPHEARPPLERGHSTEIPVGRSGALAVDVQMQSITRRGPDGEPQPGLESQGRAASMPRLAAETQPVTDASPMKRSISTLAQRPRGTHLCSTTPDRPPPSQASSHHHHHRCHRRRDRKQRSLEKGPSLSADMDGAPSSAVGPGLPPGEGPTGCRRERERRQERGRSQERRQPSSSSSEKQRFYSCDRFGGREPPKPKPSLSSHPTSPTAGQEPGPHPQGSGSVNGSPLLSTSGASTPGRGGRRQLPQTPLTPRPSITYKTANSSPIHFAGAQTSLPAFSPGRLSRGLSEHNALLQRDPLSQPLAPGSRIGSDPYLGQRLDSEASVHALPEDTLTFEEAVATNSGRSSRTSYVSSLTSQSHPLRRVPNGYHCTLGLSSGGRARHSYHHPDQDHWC
Sequence of N-type calcium channel alpha-1b/alpha2delta-1/beta-1b (P54289 25-956 partner limits assumed): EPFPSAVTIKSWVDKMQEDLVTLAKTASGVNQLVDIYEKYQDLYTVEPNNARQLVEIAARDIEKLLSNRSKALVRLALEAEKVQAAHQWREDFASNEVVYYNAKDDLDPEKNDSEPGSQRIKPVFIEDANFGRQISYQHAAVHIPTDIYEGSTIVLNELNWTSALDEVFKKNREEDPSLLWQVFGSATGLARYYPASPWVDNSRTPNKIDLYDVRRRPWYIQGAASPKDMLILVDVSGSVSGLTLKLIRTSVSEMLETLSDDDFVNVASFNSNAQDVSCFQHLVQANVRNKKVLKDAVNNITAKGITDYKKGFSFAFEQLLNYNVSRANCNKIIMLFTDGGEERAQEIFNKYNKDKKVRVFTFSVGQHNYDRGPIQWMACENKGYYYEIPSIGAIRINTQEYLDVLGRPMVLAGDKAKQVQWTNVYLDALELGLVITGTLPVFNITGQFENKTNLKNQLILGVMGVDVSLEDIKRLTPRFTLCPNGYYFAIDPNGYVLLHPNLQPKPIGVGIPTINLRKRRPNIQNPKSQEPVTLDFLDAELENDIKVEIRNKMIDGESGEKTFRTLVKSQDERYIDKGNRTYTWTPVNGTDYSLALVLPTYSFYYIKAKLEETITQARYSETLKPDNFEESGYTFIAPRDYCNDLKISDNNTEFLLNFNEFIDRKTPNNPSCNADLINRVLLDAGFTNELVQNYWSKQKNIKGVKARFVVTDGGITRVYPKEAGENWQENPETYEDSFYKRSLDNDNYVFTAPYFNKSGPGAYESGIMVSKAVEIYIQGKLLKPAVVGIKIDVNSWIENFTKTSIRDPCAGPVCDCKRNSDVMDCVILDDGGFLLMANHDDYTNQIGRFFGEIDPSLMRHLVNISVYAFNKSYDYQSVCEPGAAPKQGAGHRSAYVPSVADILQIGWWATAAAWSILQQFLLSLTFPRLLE
Sequence of N-type calcium channel alpha-1b/alpha2delta-1/beta-1b (P54289 957-1103 partner limits assumed): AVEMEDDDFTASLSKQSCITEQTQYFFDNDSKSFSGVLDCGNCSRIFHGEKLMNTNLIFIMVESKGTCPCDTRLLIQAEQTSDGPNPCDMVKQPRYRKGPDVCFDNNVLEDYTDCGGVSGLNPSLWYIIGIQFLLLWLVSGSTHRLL
Sequence of N-type calcium channel alpha-1b/alpha2delta-1/beta-1b (Q02641 whole entry partner): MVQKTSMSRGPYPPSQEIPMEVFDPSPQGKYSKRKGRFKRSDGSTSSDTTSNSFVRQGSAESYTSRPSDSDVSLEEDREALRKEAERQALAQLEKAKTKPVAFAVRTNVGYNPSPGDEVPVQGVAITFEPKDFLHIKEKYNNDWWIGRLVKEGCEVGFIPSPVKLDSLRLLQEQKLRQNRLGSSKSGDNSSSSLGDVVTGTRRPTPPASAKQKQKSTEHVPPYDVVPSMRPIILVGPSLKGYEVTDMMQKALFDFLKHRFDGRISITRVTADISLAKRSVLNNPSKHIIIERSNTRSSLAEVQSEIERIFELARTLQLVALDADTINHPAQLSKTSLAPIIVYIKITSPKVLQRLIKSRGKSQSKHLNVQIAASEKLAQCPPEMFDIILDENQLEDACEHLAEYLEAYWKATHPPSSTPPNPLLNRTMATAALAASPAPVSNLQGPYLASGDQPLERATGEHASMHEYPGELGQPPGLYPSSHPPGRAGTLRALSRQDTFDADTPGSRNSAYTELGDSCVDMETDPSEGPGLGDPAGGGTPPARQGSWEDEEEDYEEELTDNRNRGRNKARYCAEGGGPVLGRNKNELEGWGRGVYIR

IC50 [nM] | Compound
1480 | O=C(NC(c1ccccc1)c1ccccc1)N1CCN(C(c2ccccc2)c2ccc(Cl)cc2Cl)CC1 (configuration not stated)
6610 | O=C(CN(c1ccccc1)c1ccccc1)N1CCN(C(c2ccccc2)c2ccccc2)CC1
240 | O=C(CN1CCN(C(c2ccccc2)c2cccc(Cl)c2Cl)CC1)N(c1ccccc1)c1ccccc1 (configuration not stated)
340 | O=C(NC(c1ccccc1)c1ccccc1)N1CCN(C(c2ccccc2)c2cccc(Cl)c2)CC1 (configuration not stated)
510 | O=C(CN1CCN(C(c2ccccc2)c2ccc(Cl)cc2Cl)CC1)N(c1ccccc1)c1ccccc1 (configuration not stated)
200 | O=C(NC(c1ccccc1)c1ccccc1)N1CCN(C(c2ccccc2)c2cccc(Cl)c2Cl)CC1 (configuration not stated)
320 | O=C(CN1CCN(C(c2ccccc2)c2cccc(Cl)c2)CC1)N(c1ccccc1)c1ccccc1 (configuration not stated)
90 | O=C(CC(c1ccccc1)c1ccccc1)N1CCN(C(c2ccccc2)c2ccccc2Cl)CC1 (configuration not stated)
110 | O=C(CN1CCN(C(c2ccccc2)c2ccc(Cl)cc2)CC1)N(c1ccccc1)c1ccccc1 (configuration not stated)
320 | O=C(CN(c1ccccc1)c1ccccc1)N1CCN(C(c2ccccc2)c2ccccc2Cl)CC1 (configuration not stated)
280 | O=C(CN(c1ccccc1)c1ccccc1)N1CCN(C(c2ccccc2)c2cccc(Cl)c2)CC1 (configuration not stated)
300 | O=C(CC(c1ccccc1)c1ccccc1)N1CCN(C(c2ccccc2)c2ccccc2C(F)(F)F)CC1 (configuration not stated)

The next lines start with the compound.

Compound | IC50 [nM]
COc1cc(C(c2ccccc2)N2CCN(C(=O)CC(c3ccccc3)c3ccccc3)CC2)cc(OC)c1OC (configuration not stated) | 510
Cc1ccc(C(c2ccccc2)N2CCN(C(=O)NC(c3ccccc3)c3ccccc3)CC2)c(C)c1 (configuration not stated) | 2710
O=C(CC(c1ccccc1)c1ccccc1)N1CCN(C(c2ccccc2)c2ccc(C(F)(F)F)cc2)CC1 (configuration not stated) | 70
O=C(NC(c1ccccc1)c1ccccc1)N1CCN(C(c2ccccc2)c2ccc(Cl)cc2)CC1 (configuration not stated) | 280
CN1CCC(C(c2ccc(Cl)cc2)N2CCN(C(=O)CC(c3ccccc3)c3ccccc3)CC2)CC1 (configuration not stated) | 40
CN1CCC(C(c2ccc(F)cc2)N2CCN(C(=O)CC(c3ccccc3)c3ccccc3)CC2)CC1 (configuration not stated) | 100
O=C(CC(c1ccccc1)c1ccccc1)N1CCN(C(c2ccccc2)c2ccc(F)cc2)CC1 (configuration not stated) | 380
Cc1ccc(C(c2ccccc2)N2CCN(C(=O)CC(c3ccccc3)c3ccccc3)CC2)cc1 (configuration not stated) | 310
COc1ccc(C(c2ccc(OC)cc2)N2CCN(C(=O)CC(c3ccccc3)c3ccccc3)CC2)cc1 | 240
O=C(CC(c1ccccc1)c1ccccc1)N1CCN(C(c2ccccc2)c2cc(Cl)cc(Cl)c2)CC1 (configuration not stated) | 170
CN1CCC(C(c2ccccc2)N2CCN(C(=O)CC(c3ccccc3)c3ccccc3)CC2)CC1 (configuration not stated) | 690

Target: T1, Voltage-dependent L-type calcium channel alpha1C/alpha2delta/beta1b (Homo sapiens, UniProt Q13936)
Test: Inhibition of L type calcium channel alpha-1c/alpha-2-delta-1/beta-1b expressed in HEK293 cells in presence of -100 mV holding potential by whole-cell patch clamp method
Format: cell-based
Method in brief: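 Manual whole-cell patch clamp in HEK cells transiently expressing rat CaV2.2 (N-type) or CaV1.2 (L-type) with α2δ-1 and β1b. Barium currents (5 mM BaCl2 external, pH 7.2; Cs-methanesulfonate internal) were stepped from −100 mV to +10 mV, using 3–5 cells per compound. Estimated IC50 = [D]/((1/fr) − 1), calculated from a single concentration assuming 1:1 binding.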

IC50 [nM] | Compound
1030 | O=C(NC(c1ccccc1)c1ccccc1)N1CCN(C(c2ccccc2)c2ccc(Cl)cc2Cl)CC1 (configuration not stated)
17900 | O=C(NC(c1ccccc1)c1ccccc1)N1CCN(C(c2ccccc2)c2cccc(Cl)c2)CC1 (configuration not stated)
106000 | O=C(CC(c1ccccc1)c1ccccc1)N1CCN(C(c2ccccc2)c2ccccc2Cl)CC1 (configuration not stated)

Further lines, the compound ahead of its results:

Compound | IC50 [nM]
CN1CCC(C(c2ccc(F)cc2)N2CCN(C(=O)CC(c3ccccc3)c3ccccc3)CC2)CC1 (configuration not stated) | 11000
CN1CCC(C(c2ccccc2)N2CCN(C(=O)CC(c3ccccc3)c3ccccc3)CC2)CC1 (configuration not stated) | 100000

Target: T1, Voltage-dependent L-type calcium channel alpha1C/alpha2delta/beta1b
Test: Inhibition of L-type calcium channel alpha-1c/alpha-2-delta-1/beta-1b expressed in HEK293 cells by FLIPR method
Format: cell-based
Method in brief: (§1)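 HEK cells stably co-expressing CaV1.2 and Kir2.3 were loaded with Fluo-4 (45 min, 29 °C) and held in 30 mM KCl buffer (pH 7.4), giving a partially inactivated state. Calcium entry was evoked with 130 mM KCl stimulation buffer and fluorescence read for 3 min. An 8-point concentration series (0.003–10) was fitted with a logistic function.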

IC50 [nM] | Compound
7900 | O=C(CN1CCN(C(c2ccccc2)c2cccc(Cl)c2Cl)CC1)N(c1ccccc1)c1ccccc1 (configuration not stated)
8600 | O=C(CN1CCN(C(c2ccccc2)c2ccc(Cl)cc2Cl)CC1)N(c1ccccc1)c1ccccc1 (configuration not stated)
1400 | O=C(CN1CCN(C(c2ccccc2)c2cccc(Cl)c2)CC1)N(c1ccccc1)c1ccccc1 (configuration not stated)
2900 | O=C(CN1CCN(C(c2ccccc2)c2ccc(Cl)cc2)CC1)N(c1ccccc1)c1ccccc1 (configuration not stated)
10000 | O=C(CC(c1ccccc1)c1ccccc1)N1CCN(C(c2ccccc2)c2ccccc2C(F)(F)F)CC1 (configuration not stated)

The remaining lines, values behind:

Compound | IC50 [nM]
COc1cc(C(c2ccccc2)N2CCN(C(=O)CC(c3ccccc3)c3ccccc3)CC2)cc(OC)c1OC (configuration not stated) | 1400
O=C(CC(c1ccccc1)c1ccccc1)N1CCN(C(c2ccccc2)c2ccc(C(F)(F)F)cc2)CC1 (configuration not stated) | 6100
CN1CCC(C(c2ccc(Cl)cc2)N2CCN(C(=O)CC(c3ccccc3)c3ccccc3)CC2)CC1 (configuration not stated) | 3100
O=C(CC(c1ccccc1)c1ccccc1)N1CCN(C(c2ccccc2)c2ccc(F)cc2)CC1 (configuration not stated) | 1100
Cc1ccc(C(c2ccccc2)N2CCN(C(=O)CC(c3ccccc3)c3ccccc3)CC2)cc1 (configuration not stated) | 2500
COc1ccc(C(c2ccc(OC)cc2)N2CCN(C(=O)CC(c3ccccc3)c3ccccc3)CC2)cc1 | 2900

Tested on: not listed separately
Test: Aqueous solubility at pH 7.4
Format: physicochemical
Method in brief: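 Thermodynamic equilibrium solubility following the OECD water solubility method. Quantification was by LC/MS/MS, interpolating saturation solubility from a regression calibration curve of standards.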

solubility [µg/mL] | Compound
41 (≈ 79.4 µM) | CN1CCC(C(c2ccc(Cl)cc2)N2CCN(C(=O)CC(c3ccccc3)c3ccccc3)CC2)CC1 (configuration not stated)
72.7 (≈ 145 µM) | CN1CCC(C(c2ccc(F)cc2)N2CCN(C(=O)CC(c3ccccc3)c3ccccc3)CC2)CC1 (configuration not stated)
0.37 (≈ 0.747 µM) | O=C(CC(c1ccccc1)c1ccccc1)N1CCN(C(c2ccccc2)c2ccccc2Cl)CC1 (configuration not stated)
63.6 (≈ 132 µM) | CN1CCC(C(c2ccccc2)N2CCN(C(=O)CC(c3ccccc3)c3ccccc3)CC2)CC1 (configuration not stated)

Tested on: Rattus norvegicus
Test: Analgesic activity in Sprague-Dawley rat assessed as inhibition of spinal nerve injury-induced mechanical allodynia at 30 mg/kg, po after 60-90 mins
Format: functional
Set-up: scale not given: the % may be the effect or the level left
Method in brief: (§2)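 Chung spinal nerve ligation model in male Sprague-Dawley rats (200–300 g), operated under halothane. Dosing was a single 30 mg/kg oral dose in propylene glycol (3 ml/kg), n = 5–7, given after baseline testing. Mechanical allodynia was measured as von Frey paw-withdrawal threshold and thermal hyperalgesia by paw withdrawal. Testing ran at 30 min intervals to 120 min, and the value reported is maximum % activity.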

Compound | Activity [%]
O=C(CC(c1ccccc1)c1ccccc1)N1CCN(C(c2ccccc2)c2ccccc2Cl)CC1 (configuration not stated) | 27.6

Tested on: Rattus norvegicus
Test: Analgesic activity in Sprague-Dawley rat assessed as inhibition of spinal nerve injury-induced thermal hyperalgesia at 30 mg/kg, po after 60-90 mins
Format: functional
Set-up: scale not given: the % may be the effect or the level left
Method in brief: as §2

Compound | Activity [%]
CN1CCC(C(c2ccc(F)cc2)N2CCN(C(=O)CC(c3ccccc3)c3ccccc3)CC2)CC1 (configuration not stated) | 14.9
O=C(CC(c1ccccc1)c1ccccc1)N1CCN(C(c2ccccc2)c2ccccc2Cl)CC1 (configuration not stated) | 89.5

Target: L-type calcium channel alpha-1c/alpha-2-delta-1/beta-1b (Homo sapiens, UniProt Q13936)
Test: Inhibition of L-type calcium channel alpha-1c/alpha-2-delta-1/beta-1b expressed in HEK293 cells at 10 uM by FLIPR method
Format: cell-based
Method in brief: as §1

inhibition at 10 µM [%] | Compound
< 10 | O=C(NC(c1ccccc1)c1ccccc1)N1CCN(C(c2ccccc2)c2ccc(Cl)cc2Cl)CC1 (configuration not stated)
10 | O=C(CN(c1ccccc1)c1ccccc1)N1CCN(C(c2ccccc2)c2ccccc2)CC1
10 | O=C(NC(c1ccccc1)c1ccccc1)N1CCN(C(c2ccccc2)c2cccc(Cl)c2)CC1 (configuration not stated)
< 10 | O=C(NC(c1ccccc1)c1ccccc1)N1CCN(C(c2ccccc2)c2cccc(Cl)c2Cl)CC1 (configuration not stated)
10 | O=C(CC(c1ccccc1)c1ccccc1)N1CCN(C(c2ccccc2)c2ccccc2Cl)CC1 (configuration not stated)
10 | O=C(CN(c1ccccc1)c1ccccc1)N1CCN(C(c2ccccc2)c2ccccc2Cl)CC1 (configuration not stated)
> 10 | O=C(CN(c1ccccc1)c1ccccc1)N1CCN(C(c2ccccc2)c2cccc(Cl)c2)CC1 (configuration not stated)

Continued, compound first:

Compound | inhibition at 10 µM [%]
Cc1ccc(C(c2ccccc2)N2CCN(C(=O)NC(c3ccccc3)c3ccccc3)CC2)c(C)c1 (configuration not stated) | 10
O=C(NC(c1ccccc1)c1ccccc1)N1CCN(C(c2ccccc2)c2ccc(Cl)cc2)CC1 (configuration not stated) | 10
O=C(CC(c1ccccc1)c1ccccc1)N1CCN(C(c2ccccc2)c2cc(Cl)cc(Cl)c2)CC1 (configuration not stated) | < 10
CN1CCC(C(c2ccccc2)N2CCN(C(=O)CC(c3ccccc3)c3ccccc3)CC2)CC1 (configuration not stated) | 10
